Most compounds without a hit are left out; they make up all but 6.8% or so of the library.
HSF1 inhib: HSF1 inhibition. activity change, negative = inhibition, % at 7.5 µM (by protocol). NIH3T3-HGL HSE-luciferase, MG132-induced, luminescence 8 h; hits give low values. hit rate 0.77% among 300,000;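 active means more than half of replicate wells show activity change below -50%, luminescence cut by over half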;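 further: luciferase reports HSF-1 transcriptional activity via heat shock element; 0% = median of DMSO wells and -100% = zero luminescence signal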
core dimer inh: blocks dimerization of HCV core protein. TR-FRET GST/Flag-core106 dimerization, 1536-well. inhibition, % at 5 µM. hit rate 0.33% among 300,000. AID 1899;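 active means inhibition above the mean of all tested compounds plus 3 SD, set per screening campaign, cut at about 45% in these data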
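assay system = GST-tagged and Flag-tagged HCV core protein residues 1-106 | controls = unlabelled core106 and no-GST-core106 wells | incubation = compound-protein-antibody incubation 4 h at 22.5 °C | probe or stimulus = Eu donor and XL665 acceptor anti-tag antibodies | read-out = % inhibition based on acceptor/donor emission ratio | signal = TR-FRET 671 and 617 nm emission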
HSF1 activator: increases HSF-1 driven luciferase reporter signal. NIH3T3-HGL HSF-1 luciferase reporter, MG132, 8 h; 100% = twice DMSO control signal. activation, % at 9 µM. hit rate 1.7% among 300,000;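 active means mean replicate activation of at least 50% with a set share of replicates each reaching 50%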;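 further: 0% = median of the neutral control wells and 100% = twice that signal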
PHOSPHO1 block: inhibitors of human PHOSPHO1 phosphatase. Q8TCT1. recombinant PHOSPHO1, absorbance phosphatase assay. inhibition, % at 13.3 µM. hit rate 1.1% among 290,000. AID 1565; in the data active means inhibition above about 60%
Target sequence (Q8TCT1 whole entry, looked up): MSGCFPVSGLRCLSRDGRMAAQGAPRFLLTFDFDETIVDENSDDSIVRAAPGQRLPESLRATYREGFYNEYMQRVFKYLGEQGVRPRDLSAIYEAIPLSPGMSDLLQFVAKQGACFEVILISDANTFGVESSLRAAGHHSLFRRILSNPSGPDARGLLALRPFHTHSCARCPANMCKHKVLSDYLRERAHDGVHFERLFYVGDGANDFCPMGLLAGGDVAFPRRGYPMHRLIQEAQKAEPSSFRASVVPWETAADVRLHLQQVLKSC
AI-2 QS modul: modulates the Vibrio harveyi AI-2 quorum sensing system; Vibrio harveyi JMH597 AI-2 luminescence/OD600 ratio, 9 h; hits give low values; strain lacks LuxN and CqsS sensors; 0 = neutral-control median; activity change, % at 7.5 µM; hit rate 0.4% among 300,000; in the data active means activity change below about -75%, passing the limit was not always enough;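 further: luminescence divided by OD600 gain over 9 h not by final OD600 alone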
ALR inh: human ALR oxidase inhibition via reduced H2O2; P55789; purified ALR, DTT oxidation, H2O2 HRP-luminol luminescence; inhibition, % (no concentration beside the values); hit rate 3.8% among 290,000;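 active means mean replicate inhibition above about 79%, with every replicate also reaching it, limit read from the data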
Target sequence (P55789 whole entry, looked up): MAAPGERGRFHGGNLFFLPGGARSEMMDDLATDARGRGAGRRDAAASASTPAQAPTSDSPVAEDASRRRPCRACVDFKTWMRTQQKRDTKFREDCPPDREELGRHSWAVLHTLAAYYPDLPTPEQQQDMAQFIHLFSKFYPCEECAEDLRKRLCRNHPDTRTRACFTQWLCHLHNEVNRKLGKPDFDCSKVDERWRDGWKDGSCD
* hit, by the source's call; u = inconclusive; x = not tested or not shown.

SMILES | HSF1 inhib | core dimer inh | HSF1 activator | PHOSPHO1 block | AI-2 QS modul | ALR inh
CCOc1cc(C(=O)N=c2sccn2C)ccc1OC(F)F | 6 | -14 | 9 | 23 | 12 | 6
COc1cc(/C=N/NC(=O)c2ccncc2)ccc1OC(=O)c1cccc(F)c1 | -3 | -5 | 0 | 35 | -1 | 12
COc1cc(/C=C/C(=O)c2ccc(Cl)s2)cc(OC)c1O | 129 | -1 | 174* | 26 | 37 | 67
COc1cc(/C=N/NC(=O)c2cccc(NC(=O)c3ccccc3Cl)c2)ccc1O | -7 | -6 | 7 | -13 | 20 | 88*
CC(=O)Nc1cccc(OCCCNC(=O)c2cccc3ccccc23)c1 | 15 | -5 | 5 | 33 | 19 | -8
COc1cc2c(cc1OC)CN(C(=O)Cc1c(F)cccc1Cl)CC2 | 5 | 12 | 13 | 35 | 3 | 1
Cc1ccc(/C=N/Nc2ccc(Cl)nn2)cc1 | 11 | 1 | 15 | 30 | -1 | 7
Cn1c(=O)c2c(nc(Br)n2C/C=N/NC(N)=S)n(C)c1=O | 0 | 1 | 2 | 12 | 20 | 4
CNC(=O)CSc1nnc(SCCC(=O)O)s1 | -11 | -5 | -3 | -10 | 10 | -5
O=C(O)c1cc(-c2ccc3c(c2)OCCO3)n[nH]1 | 2 | 1 | -2 | 60* | -8 | 18
O=C(NCc1ccccc1)c1cccc(COc2ccc3c(c2)CCC3)c1 | -35 | 11 | -35 | 3 | 25 | x
C=CCOc1c(/C=N\NC(N)=O)cccc1OC | 6 | -1 | 22 | -142 | 0 | -5
O=c1cc(CO)oc(C(Nc2ccccn2)c2ccc(C(F)(F)F)cc2)c1O (stereo unspecified) | 8 | 3 | 8 | -23 | 55 | 5
CCOc1cc(C(=O)O/N=C(\N)c2ccccn2)cc(OCC)c1OCC | 7 | 14 | -8 | 51 | x | -3
COc1cccc(-c2nc(=S)c3c(n2Cc2ccco2)CCCC3)c1 | 114 | -2 | 124* | 32 | 21 | 10
Cc1ccc(OCCNC(=O)/C=C/c2ccco2)cc1C | 3 | 32 | 7 | 16 | 3 | u
Cc1cc(=O)[nH]c(SCC(=O)Nc2c(C)n(C)n(-c3ccccc3)c2=O)n1 | x | x | x | x | x | -7
COc1ccc(C(=O)c2cn[nH]c2-c2ccc(C)cc2O)cc1 | -1 | 1 | -4 | 33 | -86* | 37
C=CCn1c(SCC(=O)Nc2nc(C)cs2)nnc1C(CO)NC(=O)c1ccccc1 (stereo unspecified) | -2 | 10 | -4 | -6 | 8 | 85*
Cc1[nH]c2nc3ccccc3n2c(=O)c1CCC(C)C | -2 | 4 | -22 | 36 | -5 | -2
CCCC1=NN2C(=N)/C(=C\c3ccc(SCc4ccco4)o3)C(=O)N=C2S1 | 3 | 71* | -12 | 89* | 44 | 99*
N#Cc1ccc(CSc2nnc(NC(=O)C3CC(=O)N(c4ccc5c(c4)OCCO5)C3)s2)cc1 (stereo unspecified) | -4 | 64* | -6 | -1 | 17 | -4
Cc1ccc(SC(C)C(=O)Nc2cccnc2)cc1 (stereo unspecified) | -10 | -1 | -7 | 60* | 23 | -3
COc1ccc(NC(=O)c2ccc(NC(=O)COC(=O)c3cnc(C)cn3)cc2)cc1 | -10 | 5 | 0 | x | 4 | -1
COc1cccc(NC2=C(NCCO)C(=O)c3ccccc3C2=O)c1 | 8 | -72 | 37 | 8 | 27 | 87*
SMILES | HSF1 inhib | core dimer inh | HSF1 activator | PHOSPHO1 block | AI-2 QS modul | ALR inh
O=C(O)c1cccc(COc2ccc(CO)cc2Cl)c1 | -91* | -5 | -93 | -6 | 26 | -2
Cc1ccc(OCC(=O)NNC(=S)NC(=O)c2ccc(Br)o2)c(C)c1 | -5 | x | 7 | -8 | 30 | 98*
Cc1ccc(OCC(=O)N/N=C\c2ccc(O)cc2)c([N+](=O)[O-])c1 | 1 | -3 | 9 | 24 | 11 | 87*
O=C(N/N=C/c1ccc(Cl)cc1Cl)c1cccc(F)c1 | 29 | 0 | 56* | 30 | 6 | 26
CCOC(=O)CNC(=O)Cn1cnc2c(nnn2-c2cccc(OC)c2)c1=O | 3 | x | 5 | 15 | 8 | -8
Cc1ccc(C(=O)Nc2cccc(Oc3ccccc3)c2)o1 | 22 | 4 | 58* | 0 | 10 | -13
Cc1ccc(-n2ncc3c(NCc4ccc5c(c4)OCO5)ncnc32)c(C)c1 | -55* | 0 | -62 | 6 | 22 | -1
COc1ccc(NC(=O)CSc2nnc(-c3cccnc3)o2)c(OC)c1 | 1 | 0 | 2 | x | 28 | 98*
COC(=O)C1C(O)=C(C(C)=N)C(=O)CC1(C)C (stereo unspecified) | -11 | 1 | -22 | 10 | 16 | 98*
CCOc1cccc2cc(-c3csc(NC(=O)CCC(=O)NCCCN4CCC(C)CC4)n3)c(=O)oc12 | 23 | -4 | u | -152 | 10 | 99*
O=C1CC(N2CCSCC2)C(=O)N1c1ccccc1 (stereo unspecified) | -5 | 0 | 2 | 32 | 11 | 18
Cc1cc(OCC(=O)NNC(=S)NC(=O)c2cccs2)ccc1Cl | x | x | x | 22 | 50 | 58
COc1cc(/C=C2\SC(=O)NC2=O)ccc1Oc1ccc([N+](=O)[O-])cn1 | 3 | 10 | 28 | -16 | 45 | 98*
O=C1CC(C(=O)N2CCN(c3ccccc3O)CC2)CN1Cc1ccccc1 (stereo unspecified) | 4 | 3 | -8 | x | 17 | 25
COc1ccc(-n2c(-c3ccco3)n[nH]c2=S)cc1 | -6 | -2 | 9 | 99* | 25 | 95*
CCN(CC)c1ccc(/C=N/NC(=O)c2ccc3nc[nH]c3c2)cc1 | -7 | -15 | -20 | 10 | 16 | 99*
O=c1[nH]cnc2cc(-c3ccc(Br)cc3)sc12 | 17 | 1 | 44 | 26 | 18 | 0
Oc1ccccc1-c1csc(-c2ccccc2)n1 | 56 | 4 | 79* | 9 | 19 | -1
CCN(CC)CCCNC(=O)c1cc(-c2ccccc2)c(N2CCCCC2)s1 | 15 | -4 | 41 | 18 | 2 | 99*
Cc1c(Cl)cccc1NC(=O)CSC(N)=O | 10 | -2 | 1 | 44 | 10 | 99*
CNC(=O)c1c(NC(=O)c2nc3ccccc3s2)sc2c1CCC2 | 32 | 14 | 55* | 10 | 40 | 97*
Cn1c(SCC(=O)N2CCOCC2)nnc1-c1cccc(NC(=O)c2ccccc2)c1 | -2 | -2 | -4 | 92* | 31 | 3
